Data reported in ChEMBL document CHEMBL1130253 (J Med Chem, 1997).

Tests used:
[1] = target: Human immunodeficiency virus type 1 protease (Human immunodeficiency virus 1, UniProt Q72874); assay: Inhibitory activity against HIV-1 protease
CCRF-CEM = assay: Concentration required to inhibit against HIV strain IIIB in CEM cell; format: functional; details: Homo sapiens, read-out: ED50 (the source's name)
[2] = The area under curve (50 mg/kg) administered orally in rat; format: ADME, organism-based; details: in vivo, po
How it was run: (§1)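 Male Sprague-Dawley rats (n = 3), beagle dogs (1M/1F), female cynomolgus monkeys and marmosets (1M/1F). Dosed 12.5–25 mg/kg iv or 25–50 mg/kg oral in 5% dextrose, or propylene glycol:water 50:50 for marmosets. Fasted groups fasted overnight. Venous blood sampled predose to 48 h. Plasma stored at -20 °C, extracted and assayed by HPLC-UV. Mean (SD) reported for rats.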

[3] = The area under curve (100 mg/kg) administered orally in humans; format: ADME, organism-based; details: human, in vivo, po
How it was run: (§2)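 Healthy human volunteers given single oral doses of 100–800 mg with food. Plasma PK parameters reported as mean ± SD of four subjects per dose. Tmax reported as median.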

Homo sapiens [4] = assay: The maximum time for retention (800 mg) administered orally in human; details: in vivo, po
[5] = The maximum plasma concentration (25 mg/kg) administered intravenously in rat; format: ADME, organism-based; design: dose 25 mg/kg, route intravenous; details: iv; how it was run: as §1
[6] = The maximum time for retention (400 mg) administered orally in human; details: in vivo, po
[7] = Elimination rate constant of the compound(100 mg) administered orally in human; details: in vivo, po, read-out: T1/2 el (converted)
[8] = Elimination rate constant of the compound(25 mg/kg) administered orally in monkey; format: ADME, organism-based; details: simiiformes, in vivo, po, read-out: T1/2 el (converted); how it was run: as §1
[9] = Oral bioavailability (50 mg/kg) in fasted rat; format: ADME, organism-based; details: in vivo; how it was run: as §1
[10] = Elimination rate constant of the compound(15 mg/kg) administered intravenously in dog; format: ADME, organism-based, Canis lupus familiaris; details: in vivo, iv, read-out: T1/2 el (converted); how it was run: as §1
[11] = Oral bioavailability (50 mg/kg) in rat; format: ADME, organism-based; details: in vivo; how it was run: as §1
Homo sapiens [12] = assay: The maximum plasma concentration (800 mg/kg) administered orally in human; format: ADME, organism-based; design: route oral; details: in vivo, po; how it was run: as §2
[13] = The maximum time for retention (30 mg/kg) administered orally in dog; format: ADME, organism-based, Canis lupus familiaris; details: in vivo, po
How it was run: (§3)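 Plasma pharmacokinetics in male Sprague-Dawley rats (n = 3), beagle dogs (1 male, 1 female), female cynomolgus monkeys (2) and marmosets (1 male, 1 female). Single iv (12.5-25 mg/kg) or oral (25-50 mg/kg) dose. Vehicle was 5% dextrose for rat, dog and monkey, and propylene glycol:water (50:50) for marmoset. Venous blood was drawn predose and up to 48 h. Plasma was stored at -20 °C, extracted and assayed by HPLC-UV. Values are means.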

[14] = The maximum plasma concentration (15 mg/kg) administered intravenously in dog; format: ADME, organism-based, Canis lupus familiaris; design: dose 15 mg/kg, route intravenous; details: iv; how it was run: as §1
[15] = Oral bioavailability (25 mg/kg) in monkey; format: ADME, organism-based; details: primates, in vivo; how it was run: as §1
[16] = The area under curve (12.5 mg/kg) administered intravenously in monkey; format: ADME, organism-based; details: simiiformes, in vivo, iv; how it was run: as §1
[17] = Elimination rate constant of the compound(400 mg/kg) administered orally in human; format: ADME, organism-based; details: in vivo, po, read-out: T1/2 el (converted); how it was run: as §2
[18] = The maximum plasma concentration (100 mg/kg) administered orally in human; format: ADME, organism-based; design: route oral; details: po; how it was run: as §2
[19] = The maximum time for retention (12.5 mg/kg) administered intravenously in monkey; format: ADME, organism-based; details: simiiformes, in vivo, iv; how it was run: as §1
[20] = The area under curve (400 mg/kg) administered orally in humans; format: ADME, organism-based; details: human, in vivo, po; how it was run: as §2
[21] = The maximum plasma concentration (12.5 mg/kg) administered intravenously in marmoset; format: ADME, organism-based; design: dose 12.5 mg/kg, route intravenous; details: callithrix, iv; how it was run: as §1
[22] = Elimination rate constant of the compound(12.5 mg/kg) administered intravenously in rmonkey; format: ADME, organism-based; details: simiiformes, in vivo, iv, read-out: T1/2 el (converted); how it was run: as §1
[23] = Elimination rate constant of the compound(50 mg/kg) administered orally in fasted rat; format: ADME, organism-based; details: in vivo, po, read-out: T1/2 el (converted); how it was run: as §1
[24] = The maximum time for retention (200 mg) administered orally in human; details: in vivo, po
[25] = Elimination rate constant of the compound(12.5 mg/kg) administered intravenously in marmoset; format: ADME, organism-based; details: callithrix, in vivo, iv, read-out: T1/2 el (converted); how it was run: as §1
[26] = The maximum plasma concentration (30 mg/kg) administered orally in dog; format: ADME, organism-based, Canis lupus familiaris; design: dose 30 mg/kg, route oral; details: po; how it was run: as §1
[27] = Elimination rate constant of the compound(25 mg/kg) administered intravenously in rat; format: ADME, organism-based; details: in vivo, iv, read-out: T1/2 el (converted); how it was run: as §1
[28] = The maximum time for retention (12.5 mg/kg) administered intravenously in marmoset; format: ADME, organism-based; details: callithrix, in vivo, iv; how it was run: as §1
[29] = The area under curve (25 mg/kg) administered orally in marmoset; format: ADME, organism-based; details: callithrix, in vivo, po; how it was run: as §1
[30] = The maximum time for retention (50 mg/kg) administered orally in fasted rat; format: ADME, organism-based; details: in vivo, po
How it was run: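 Male Sprague-Dawley rats (n = 3) were fasted overnight, then given a single oral dose (25-50 mg/kg range) in 5% dextrose. Jugular, femoral or cephalic blood was sampled predose and up to 48 h. Plasma was separated at once, held at -20 °C, extracted and quantified by HPLC with UV detection. Values are the mean of three rats.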

[31] = The maximum time for retention (100 mg) administered orally in human; details: in vivo, po
[32] = The area under curve (15 mg/kg) administered intravenously in dog; format: ADME, organism-based, Canis lupus familiaris; details: in vivo, iv; how it was run: as §1
[33] = The maximum plasma concentration (200 mg/kg) administered orally in human; format: ADME, organism-based; design: route oral; details: po; how it was run: as §2
[34] = The maximum plasma concentration (12.5 mg/kg) administered intravenously in monkey; format: ADME, organism-based; design: dose 12.5 mg/kg, route intravenous; details: simiiformes, iv; how it was run: as §1
[35] = The maximum plasma concentration (25 mg/kg) administered orally in marmoset; format: ADME, organism-based; design: dose 25 mg/kg, route oral; details: callithrix, po; how it was run: as §1
[36] = The maximum plasma concentration (25 mg/kg) administered orally in monkey; format: ADME, organism-based; design: dose 25 mg/kg, route oral; details: simiiformes, po; how it was run: as §1
[37] = The area under curve (25 mg/kg) administered intravenously in rat; format: ADME, organism-based; details: in vivo, iv; how it was run: as §1
[38] = The maximum time for retention (25 mg/kg) administered intravenously in rat; format: ADME, organism-based; details: in vivo, iv; how it was run: as §3
[39] = Elimination rate constant of the compound(25 mg/kg) administered orally in marmoset; format: ADME, organism-based; details: callithrix, in vivo, po, read-out: T1/2 el (converted); how it was run: as §1
[40] = The maximum time for retention (25 mg/kg) administered orally in marmoset; format: ADME, organism-based; details: callithrix, in vivo, po; how it was run: as §3
[41] = The maximum time for retention (25 mg/kg) administered orally in monkey; format: ADME, organism-based; details: simiiformes, in vivo, po; how it was run: as §3
[42] = The maximum time for retention (15 mg/kg) administered intravenously in dog; format: ADME, organism-based, Canis lupus familiaris; details: in vivo, iv; how it was run: as §1
[43] = The maximum plasma concentration (50 mg/kg) administered orally in rat; format: ADME, organism-based; design: dose 50 mg/kg, route oral; details: po; how it was run: as §1
[44] = Oral bioavailability (30 mg/kg) in dog; format: ADME, organism-based, Canis lupus familiaris; details: in vivo; how it was run: as §1
[45] = The maximum plasma concentration (50 mg/kg) administered orally in fasted rat; format: ADME, organism-based; design: dose 50 mg/kg, route oral; details: po; how it was run: as §1
[46] = Elimination rate constant of the compound(800 mg/kg) administered orally in human; format: ADME, organism-based; details: in vivo, po; how it was run: as §2
[47] = The area under curve (50 mg/kg) administered orally in fasted rat; format: ADME, organism-based; details: in vivo, po; how it was run: as §1
[48] = Elimination rate constant of the compound(30 mg/kg) administered orally in dog; format: ADME, organism-based, Canis lupus familiaris; details: in vivo, po, read-out: T1/2 el (converted); how it was run: as §1
[49] = Oral bioavailability (25 mg/kg) in marmoset; format: ADME, organism-based; details: primates, in vivo; how it was run: as §1
[50] = Elimination rate constant of the compound(200 mg/kg) administered orally in human; format: ADME, organism-based; details: in vivo, po, read-out: T1/2 el (converted); how it was run: as §2
[51] = The area under curve (25 mg/kg) administered orally in monkey; format: ADME, organism-based; details: simiiformes, in vivo, po; how it was run: as §1
[52] = The area under curve (30 mg/kg) administered orally in dog; format: ADME, organism-based, Canis lupus familiaris; details: in vivo, po; how it was run: as §1
[53] = The area under curve (12.5 mg/kg) administered intravenously in marmoset; format: ADME, organism-based; details: callithrix, in vivo, iv; how it was run: as §1
Homo sapiens [54] = assay: The area under curve (800 mg/kg) administered orally in humans; format: ADME, organism-based; details: in vivo, po; how it was run: as §2
[55] = The maximum time for retention (50 mg/kg) administered orally in rat; format: ADME, organism-based; details: in vivo, po; how it was run: as §3
[56] = The maximum plasma concentration (400 mg/kg) administered orally in human; format: ADME, organism-based; design: route oral; details: po; how it was run: as §2

Structure (SMILES): Cc1c(O)cccc1C(=O)N[C@@H](CSc1ccc2ccccc2c1)[C@H](O)CN1C[C@H]2CCCC[C@H]2C[C@H]1C(=O)NC(C)(C)C
- Ki [1]: 0.098 µM
- EC50 (CCRF-CEM): 0.1 µM

Structure (SMILES): CS(=O)(=O)O.Cc1c(O)cccc1C(=O)N[C@@H](CSc1ccccc1)[C@H](O)CN1C[C@H]2CCCC[C@H]2C[C@H]1C(=O)NC(C)(C)C [NELFINAVIR MESYLATE]
- AUC [2]: 6.09 µg·h/mL
- AUC [3]: 1.25 µg·h/mL
- T max (Homo sapiens [4]): 3.5 h
- Cmax [5]: 12.7 µg/mL
- Tmax [6]: 4 h
- half-life [7]: 1.72 h
- half-life [8]: 3 h
- bioavailability [9]: 29%
- half-life [10]: 1.18 h
- bioavailability [11]: 43%
- Cmax (Homo sapiens [12]): 3.163 µg/mL
- Tmax [13]: 3 h
- Cmax [14]: 11.9 µg/mL
- bioavailability [15]: 9%
- AUC [16]: 10.3 µg·h/mL
- half-life [17]: 2.28 h
- Cmax [18]: 0.313 µg/mL
- Tmax [19]: 4.8 min
- AUC [20]: 7.55 µg·h/mL
- Cmax [21]: 5.67 µg/mL
- half-life [22]: 1.47 h
- half-life [23]: 1.07 h
- Tmax [24]: 3 h
- half-life [25]: 1.23 h
- Cmax [26]: 1.22 µg/mL
- half-life [27]: 1.26 h
- EC50 (CCRF-CEM): 0.014 µM
- Tmax [28]: 4.8 min
- AUC [29]: 2.89 µg·h/mL
- Tmax [30]: 1.39 h
- Tmax [31]: 3 h
- AUC [32]: 11.2 µg·h/mL
- Cmax [33]: 0.439 µg/mL
- Cmax [34]: 7.99 µg/mL
- Cmax [35]: 0.84 µg/mL
- Cmax [36]: 1.59 µg/mL
- AUC [37]: 7.01 µg·h/mL
- Tmax [38]: 3.6 min
- half-life [39]: 2.04 h
- Tmax [40]: 1 h
- Tmax [41]: 3 h
- Tmax [42]: 4.8 min
- Cmax [43]: 1.34 µg/mL
- bioavailability [44]: 35%
- Cmax [45]: 1.47 µg/mL
- T1/2 el [46]: 3.37 h
- AUC [47]: 4.04 µg·h/mL
- half-life [48]: 7.72 h
- bioavailability [49]: 10%
- half-life [50]: 2.21 h
- AUC [51]: 6.29 µg·h/mL
- AUC [52]: 13.3 µg·h/mL
- AUC [53]: 6.63 µg·h/mL
- AUC (Homo sapiens [54]): 22.2 µg·h/mL
- Tmax [55]: 2.82 h
- Cmax [56]: 1.58 µg/mL
